Measurements from ChEMBL document CHEMBL4411279, “Synthesis of new chalcone-based homoserine lactones and their antiproliferative activity evaluation” (Eur J Med Chem, 2019).
The source made the active and inactive calls. The calls are words filed in the database; no cut-off is given here.

Key:
MCF7 = experiment: Antiproliferative activity against human MCF7 cells after 72 hrs by MTT assay; type: functional, cell-based; settings: MCF7, 72 h
Outline: (§1)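 Cells seeded 3,000/well, after 24 h medium replaced with compound at 64, 32, 16, 8, 4, 2, 1, 0.5 µM; 72 h exposure, MTT read-out at 570 nm; IC50 given as mean ± SD.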

MGC-803 = experiment: Antiproliferative activity against human MGC803 cells after 72 hrs by MTT assay; type: functional, cell-based; settings: MGC-803, 72 h; outline: as §1
DU-145 [1] = experiment: Antiproliferative activity against human DU145 cells after 72 hrs by MTT assay; type: functional, cell-based; settings: DU-145, 72 h; outline: as §1
PC-3 = experiment: Antiproliferative activity against human PC3 cells after 72 hrs by MTT assay; type: functional, cell-based; settings: PC-3, 72 h; outline: as §1
DU-145 [2] = experiment: Inhibition of colony formation in human DU145 cells after 21 days by crystal violet staining-based assay; type: functional, cell-based
Outline: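 DU145 seeded 4000/well, grown 4 days, then medium with compound at various concentrations for 21 days; PBS washed, fixed in 4% paraformaldehyde, stained with 0.1% crystal violet; colonies (>10 cells) counted; inhibition = (1 − treated/control colonies) × 100%.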

DU-145 [3] = experiment: Growth inhibition of human DU145 cells at 2.5 uM by MTT assay; type: functional, cell-based; settings: TDE = time-dependent effect
Outline: (§2)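 DU145 growth inhibition measured by MTT; time course at 24, 48 and 72 h; combination arm used recombinant TRAIL at 100 ng/mL together with compound (2.5 or 5.0 µM); mean ± SD, experiment repeated three times, Student's t test.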

DU-145 [4] = experiment: Induction of apoptosis in human DU145 cells assessed as cell rounding at 5 uM after 24 hrs by Hoechst 33258 staining-based fluorescence microscopic analysis; type: functional
Outline: (§3)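 DU145 seeded 1×10^5/well, adhered overnight, treated 24 h with compound alone or combined with TRAIL; stained with Hoechst 33258 for 30 min in the dark; nuclear morphology examined by fluorescence microscopy.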

DU-145 [5] = experiment: Growth inhibition of human DU145 cells at 2.5 uM after 24 to 48 hrs by MTT assay; type: functional, cell-based; outline: as §2
DU-145 [6] = experiment: Growth inhibition of human DU145 cells at 2.5 uM after 72 hrs in presence of TRAIL by MTT assay relative to control; type: functional; settings: DU-145, 72 h, read-out: GI; outline: as §2
DU-145 [7] = experiment: Induction of apoptosis in human DU145 cells assessed as chromatin shrinkage at 5 uM after 24 hrs by Hoechst 33258 staining-based fluorescence microscopic analysis; type: functional, cell-based; outline: as §3
DU-145 [8] = experiment: Induction of apoptosis in human DU145 cells assessed as formation of apoptotic bodies at 5 uM after 24 hrs by Hoechst 33258 staining-based fluorescence microscopic analysis; type: functional, cell-based; outline: as §3
DU-145 [9] = experiment: Induction of apoptosis in human DU145 cells assessed as cell rounding at 5 uM after 24 hrs in presence of TRAIL by Hoechst 33258 staining-based fluorescence microscopic analysis; type: functional; outline: as §3
DU-145 [10] = experiment: Induction of apoptosis in human DU145 cells assessed as chromatin shrinkage at 5 uM after 24 hrs in presence of TRAIL by Hoechst 33258 staining-based fluorescence microscopic analysis; type: functional, cell-based; outline: as §3
DU-145 [11] = experiment: Induction of apoptosis in human DU145 cells assessed as formation of apoptotic bodies at 5 uM after 24 hrs in presence of TRAIL by Hoechst 33258 staining-based fluorescence microscopic analysis; type: functional, cell-based; outline: as §3
DU-145 [12] = experiment: Induction of apoptosis in human DU145 cells assessed as viable cells at 5 uM after 24 hrs by Annexin V-FITC/propidium iodide staining-based high content screening assay (reference value: 97.9%); type: functional; settings: DU-145, 24 h, read-out: Activity
Outline: (§4)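 DU145 seeded 3×10^5/well, grown 24 h, treated 24 h with compound alone or plus TRAIL; harvested, stained with Annexin V-FITC/PI per kit protocol, quantified by high content screening; mean ± SD of three experiments.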

DU-145 [13] = experiment: Induction of apoptosis in human DU145 cells assessed as early apoptotic cells at 5 uM after 24 hrs by Annexin V-FITC/propidium iodide staining-based high content screening assay (reference value: 0.3%); type: functional; outline: as §4
DU-145 [14] = experiment: Induction of apoptosis in human DU145 cells assessed as late apoptotic cells at 5 uM after 24 hrs by Annexin V-FITC/propidium iodide staining-based high content screening assay (reference value: 0.2%); type: functional; outline: as §4
DU-145 [15] = experiment: Induction of apoptosis in human DU145 cells assessed as necrotic cells at 5 uM after 24 hrs by Annexin V-FITC/propidium iodide staining-based high content screening assay (reference value: 1.6%); type: functional; outline: as §4
DU-145 [16] = experiment: Induction of apoptosis in human DU145 cells assessed as viable cells at 5 uM after 24 hrs in presence of TRAIL by Annexin V-FITC/propidium iodide staining-based high content screening assay (reference value: 97.9%); type: functional; settings: DU-145, 24 h, read-out: Activity; outline: as §4
DU-145 [17] = experiment: Induction of apoptosis in human DU145 cells assessed as early apoptotic cells at 5 uM after 24 hrs in presence of TRAIL by Annexin V-FITC/propidium iodide staining-based high content screening assay (reference value: 0.3%); type: functional; outline: as §4
DU-145 [18] = experiment: Induction of apoptosis in human DU145 cells assessed as late apoptotic cells at 5 uM after 24 hrs in presence of TRAIL by Annexin V-FITC/propidium iodide staining-based high content screening assay (reference value: 0.2%); type: functional; outline: as §4
DU-145 [19] = experiment: Induction of apoptosis in human DU145 cells assessed as necrotic cells at 5 uM after 24 hrs in presence of TRAIL by Annexin V-FITC/propidium iodide staining-based high content screening assay (reference value: 1.6%); type: functional; outline: as §4
DU-145 [20] = experiment: Induction of apoptosis in human DU145 cells assessed as increase in caspase-3/7 activity at 2.5 to 10 uM after 24 hrs by Caspase-Glo 3/7 assay; type: functional, cell-based
Outline: (§5)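 DU145 treated 24 h with compound alone or with TRAIL (100 ng/mL); caspase-3/7 activity measured by Caspase-Glo 3/7 luminescent protocol relative to untreated control; three independent experiments, mean ± SD, Student's t test.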

DU-145 [21] = experiment: Induction of apoptosis in human DU145 cells assessed as increase in caspase-3/7 activity at 5 uM after 24 hrs in presence of TRAIL by Caspase-Glo 3/7 assay relative to control; type: functional; outline: as §5

IC50 (MCF7): 17.4 µM | IC50 (MGC-803): 27.1 µM | IC50 (DU-145 [1]): 3.24 µM | IC50 (PC-3): 4.61 µM
Structure (SMILES): O=C(COc1ccc(C(=O)/C=C/c2ccccc2Cl)cc1)N[C@H]1CCOC1=O
inhibition (DU-145 [2]): Dose-dependent effect | growth inhibition (GI) (DU-145 [3]): Tde | Activity (DU-145 [4]): Active | Activity (DU-145 [5]): Active | inhibition of growth at 2.5 µM (DU-145 [6]): 50% | Activity (DU-145 [7]): Active | Activity (DU-145 [8]): Active | Activity (DU-145 [9]): Active | Activity (DU-145 [10]): Active | Activity (DU-145 [11]): Active | viability at 5 µM (DU-145 [12]): 90.1% | Activity (DU-145 [13]): 6.4% | Activity (DU-145 [14]): 1.7% | Activity (DU-145 [15]): 1.7% | viability at 5 µM (DU-145 [16]): 84.8% | Activity (DU-145 [17]): 13.4% | Activity (DU-145 [18]): 1.7% | Activity (DU-145 [19]): 0.1% | Activity (DU-145 [20]): Active | fold change (FC) (DU-145 [21]): 3
